From PubChem
MrgX1 antag = antagonists of human MrgX1 receptor | Q96LB2 | MRGX1-HEK293 calcium flux, Fluo-4, BAM8-22 antagonism; active compounds read low | B-score at 10 µM | 310,000 tested, 1.3% active;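 active means calcium-response B-score plate-corrected more than 3 library SD below zero, starting fluorescence within 5 deviations, no agonist response on first addition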;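 further: peak minus trough fluorescence over baseline after final BAM8-22 challenge near maximal dose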
Target sequence (Q96LB2 whole entry, looked up): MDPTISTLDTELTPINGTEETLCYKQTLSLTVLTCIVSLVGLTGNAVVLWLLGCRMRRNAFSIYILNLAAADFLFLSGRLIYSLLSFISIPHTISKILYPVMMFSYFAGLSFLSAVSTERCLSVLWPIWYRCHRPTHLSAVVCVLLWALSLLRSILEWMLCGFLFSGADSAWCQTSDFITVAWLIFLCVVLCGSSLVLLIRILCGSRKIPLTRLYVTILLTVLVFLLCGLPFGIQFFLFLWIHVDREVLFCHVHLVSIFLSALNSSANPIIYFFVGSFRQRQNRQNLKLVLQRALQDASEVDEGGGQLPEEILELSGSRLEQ
MrgX1 agonist = human MrgX1 receptor agonism, primary screen; 310,000 tested, 0.44% active; B-score at 10 µM; AID 588627; Q96LB2; MrgX1-HEK293 cells, Fluo-4 calcium fluorescence, agonist mode; active compounds read high;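 active means calcium response B-score plate-corrected fluorescence ratio at least 3 library SD, with starting fluorescence B-score inside 5 SD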
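Material: MrgX1-expressing HEK293 cells; input: 15,000 cells per well; doses: test compound given as first of three sequential additions; schedule: overnight plating before 1 h dye loading; technique: Fluo-4 NW calcium-flux fluorescence, kinetic read; evaluation: baseline-normalised fluorescence change ratio, B-scored; control set: plate-wise positive and negative controls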
RGS4 act = RGS4 potentiation or activation; B-score at 10 µM; HEK293 M3R/inducible RGS4, carbachol calcium flux Fluo4; active compounds read low; 310,000 tested, 0.92% active;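 active means B-score of the integrated calcium signal more than 4 SD below the library mean, with starting fluorescence not abnormally high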;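 further: negative B-score means reduced calcium response which marks RGS4 activation or potentiation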
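test system = HEK293 cells with stable M3R and inducible RGS4 | schedule = recording 10 s baseline at 1 Hz, 100 s post-agonist | technique = Fluo4-AM (2 µM) calcium-flux fluorescence, kinetic read | measure = Agonist-evoked peak-minus-minimum fluorescence over baseline, integrated ratio, B score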
MrgX1 allo act = human MrgX1 positive allosteric modulation, primary screen; Q96LB2; MrgX1-HEK293, Fluo-4 calcium flux, FDSS; active compounds read high; B-score at 10 µM; 310,000 tested, 0.63% active;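 active means plate-corrected calcium response at least 3 library SD above typical, normal starting fluorescence, not activating the receptor alone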;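 further: compound read alongside a low EC10 to EC30 dose of BAM8-22 agonist; peak minus trough fluorescence over baseline measured at the second addition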
RGS4 inh = human RGS4 inhibition | P49798 | HEK293 M3R/RGS4 inducible, Fluo-4 calcium flux; active compounds read high; triggered by carbachol at its EC20 | B-score at 10 µM | 310,000 tested, 0.45% active | AID 463165;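 active means B-score, a plate-corrected calcium signal, over three deviations above library mean, with baseline fluorescence within five deviations of library mean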;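 further: RGS4 expression induced by doxycycline in cells with stable M3 receptor; B-score is computed from the integrated fluorescence ratio over baseline after carbachol; higher B-score means a larger calcium signal and so more RGS4 inhibition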
Target sequence (P49798 whole entry, looked up): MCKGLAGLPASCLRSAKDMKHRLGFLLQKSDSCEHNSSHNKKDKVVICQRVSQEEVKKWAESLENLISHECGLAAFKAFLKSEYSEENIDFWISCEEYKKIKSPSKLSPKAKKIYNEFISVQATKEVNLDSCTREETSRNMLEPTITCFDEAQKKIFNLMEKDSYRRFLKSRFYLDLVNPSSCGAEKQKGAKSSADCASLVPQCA
MrgX1 antag conf = reconfirmed antagonist of human MrgX1 receptor signaling. 2,300 tested, 19% active. remaining BAM8-22 calcium response % of control (active compounds read low), % at 10 µM. shares compounds with MrgX1 antag. MrgX1-HEK293, BAM8-22 calcium flux, Fluo-4; active compounds read low;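 active means remaining agonist calcium response no higher than 100% minus 3 SD of agonist-only control wells, with starting fluorescence near control levels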;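 further: agonist BAM8-22 given at a near maximal EC90 to ECmax level; peak minus minimum fluorescence divided by baseline after agonist addition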
HEK293 Ca flux = activity in parental HEK293 cells lacking MrgX1 | fluorescence ratio F(max-min)/F0 at 10 µM | 4,000 tested, 2% active | Fluo-4 calcium fluorescence, FDSS | shares compounds with MrgX1 antag;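 active means duplicate-averaged calcium fluorescence ratio at least three times the standard deviation of buffer wells, a nonspecific response in parental cells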
HEK293 Ca counter = activity in parental HEK293 cells without MrgX1; shares compounds with MrgX1 antag; parental HEK293 calcium flux, Fluo-4 fluorescence ratio; active compounds read high; fluorescence ratio F(max-min)/F0 at 10 µM; 4,000 tested, 0.4% active; AID 624114;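 active means calcium fluorescence ratio, averaged over duplicates, at least 3 SD of the buffer-well ratio, meaning a nonspecific response in receptor-free cells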;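 further: untransfected parental HEK293 lacking MrgX1 used as counterscreen for MrgX1 allosteric activators; fluorescence change taken during the second addition on a kinetic imager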
HEK293 Ca cntr2 = counter-screen for MrgX1 activators: effect in parental HEK293 cells | Fluo-4 calcium fluorescence (FDSS); active compounds read high | AID 624115 | 4,000 tested, 8.7% active | fluorescence ratio F(max-min)/F0 at 10 µM | shares compounds with MrgX1 antag;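 active means calcium fluorescence ratio at least three times the spread of buffer wells, meaning a non-specific response in parental cells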
Active calls of the source: *; i = inactive; . = not tested or not shown. This is a sample that favours compounds with a hit; in the whole collection about 3.5% have one here.

SMILES	MrgX1 antag	MrgX1 agonist	RGS4 act	MrgX1 allo act	RGS4 inh	MrgX1 antag conf	HEK293 Ca flux	HEK293 Ca counter	HEK293 Ca cntr2
CS(=O)(=O)N1CCC(Oc2ccccc2C(=O)N2CCCCC2CO)CC1 (stereo not given)	-4.6*	i	i	i	i	i	i	i	i
COc1cccc(OCCCCN2CCCCC2)c1	i	i	i	i	i	.	.	.	.
COCC(=O)Nc1cc(Cl)ccc1C	i	i	i	i	i	.	.	.	.
COc1ccc(NC(=O)c2nc[nH]c2C(=O)N2CCN(C(=O)OC(C)(C)C)CC2)cc1	-7.7*	i	i	i	i	i	i	i	i
COc1ccc2cc(C(=O)NCCCN3CCCC3=O)[nH]c2c1	i	i	i	i	i	.	.	.	.
COCc1ccc(C(=O)NC2CCCc3c2cnn3-c2ccc(C)c(C)c2)o1 (stereo not given)	i	i	i	i	i	.	.	.	.
Fc1ccc(-n2nnc(-c3cccnc3)n2)cc1	i	i	i	i	i	.	.	.	.
Fc1ccccc1NC(=S)Nc1ccc(CN2CCOCC2)cc1	i	i	i	i	i	.	.	.	.
Cc1ccc(OCC(=O)NCCCNC(=O)c2ccncc2)cc1	i	i	i	i	i	.	.	.	.
O=C(CN1C(=O)C2C3CC(C(Br)C3Br)C2C1=O)Nc1ccc(C(=O)O)cc1 (stereo not given)	i	i	i	i	i	.	.	.	.
COc1cccc(NC(=O)CCC(=O)Nc2ccc3nc(N4CCOCC4)cc(C)c3c2)c1	i	i	i	i	i	.	.	.	.
CCOC(=O)CN1C(=O)N[C@@H](c2cccc(C(F)(F)F)c2)[C@@H](C(=O)OC)[C@H]1C	-6.1*	i	i	i	i	i	i	i	i
COC(=O)CSc1nc2c(c(-c3ccc(C)o3)c1C#N)CCCC2	-6.9*	i	i	i	i	i	i	i	i
CCNc1ccc2noc3c2c1C(=O)c1ccccc1-3	-4.8*	i	i	i	i	i	0.58*	i	i
CCNc1nc(OCCNC(C)=O)nc(N(C)C)n1	-4.8*	i	i	i	i	i	i	i	i
CC1Cc2ccccc2N1S(=O)(=O)c1cccc(C(=O)NCCCO)c1 (stereo not given)	i	i	i	i	i	.	.	.	.
Cc1cc(C(=O)NNC(=O)/C=C/c2ccccc2Cl)c(C)o1	-15*	i	i	i	i	i	i	i	i
COc1ccc(CCNC(=O)C2CCCN2S(=O)(=O)c2ccc(F)cc2)cc1OC (stereo not given)	-9*	i	i	i	i	i	i	i	i
COc1cc(-c2nnn(CC#N)n2)ccc1OCc1ccccc1	-4.7*	i	i	i	i	i	i	i	i
COc1ccccc1NC(=O)CCC(=O)OCc1ccc(Cl)cc1	-4.8*	i	i	i	i	i	i	i	i
COc1ccc(OC)c(NC(=O)CN(Cc2ccccc2)S(C)(=O)=O)c1	-9.1*	i	i	i	i	i	i	i	i
CCn1cc(CN2CCC(n3nccc3NC(=O)CCOc3ccccc3)CC2)c(C)n1	i	i	i	i	i	.	.	.	.
C=CCn1c(C)nnc1SCC(=O)Nc1oc(C)c2c(C)n[nH]c(=O)c12	-5.3*	i	i	i	i	i	i	i	i
COc1ccccc1NC(=O)CC12CC3CC(CC(Br)(C3)C1)C2	i	i	i	i	i	.	.	.	.
CCOC(=O)CC1C(=O)NCCN1S(=O)(=O)c1ccc(Cl)cc1Cl (stereo not given)	-6.9*	i	i	i	i	i	i	i	i
SMILES	MrgX1 antag	MrgX1 agonist	RGS4 act	MrgX1 allo act	RGS4 inh	MrgX1 antag conf	HEK293 Ca flux	HEK293 Ca counter	HEK293 Ca cntr2
CCN(CC(=O)Nc1ccc(NC(C)=O)cc1)C(=O)COc1ccc2ccccc2c1	i	i	i	i	i	.	.	.	.
O=[N+]([O-])c1c(Nc2ccc(O)cc2)cc(Cl)c2nonc12	-15*	i	i	i	i	16%*	i	i	i
Cc1cc(C)c(C(=O)OCC(=O)Nc2cccc(S(=O)(=O)N3CCCCC3)c2)c(C)c1	-11*	i	i	i	i	i	i	i	i
CN(C)C1C(=O)c2ccccc2C1=O	-5*	i	i	i	i	i	i	i	i
COc1ccc(-n2cnc3scc(-c4ccccc4)c3c2=O)cc1	i	i	i	i	i	.	.	.	.
CCCn1c(CCc2ccccc2)n[nH]c1=S	-7.5*	i	i	i	i	i	i	i	i
CNC(=O)C1=C(C)NC(=S)NC1c1cc2c(cc1OC)CCCC2 (stereo not given)	i	i	i	i	i	.	.	.	.
CCOC(=O)c1ccccc1NC(=O)CSc1nc2[nH]ncc2c(=O)[nH]1	i	i	i	i	i	.	.	.	.
O=C(COc1ccc(S(=O)(=O)N2CCOCC2)cc1Cl)NCc1ccccn1	i	i	i	i	i	.	.	.	.
O=C1c2ccccc2CSc2c(O)cccc21	i	i	i	i	i	.	.	.	.
CSCCC(C(=O)OCC(=O)c1ccc(C)c(C)c1)N1C(=O)c2cc(Cl)c(Cl)cc2C1=O (stereo not given)	-5.2*	i	i	i	i	i	i	i	i
Cc1nc(S/C(=C/c2ccc(-c3ccc(Cl)cc3)o2)C(=O)O)n[nH]1	i	i	i	i	i	.	.	.	.
CSCCCNC(=S)Nc1cccc(S(=O)(=O)NC2=NCCC2)c1	i	i	i	i	i	.	.	.	.
COc1cccc(NC(=O)CN(C)C(=O)c2cccnc2Sc2ccc(C)c(C)c2)c1	-7.2*	i	i	i	i	i	i	i	i
O=C(Nc1ccc(NC(=O)c2cc3ccccc3o2)cc1)c1ccc2c(c1)OCCO2	i	i	i	i	i	.	.	.	.
